These results are taken from ChEMBL document CHEMBL2040760, “Synthesis and biological evaluation of novel (-)-Cercosporamide derivatives as potent selective PPARγ modulators” (Eur J Med Chem, 2012).

One may read the EC50 as the concentration giving half of the maximal effect. The solubility is the concentration that dissolves in the medium under given conditions.

Series [1] concerns the target T1, Peroxisome proliferator-activated receptor gamma (Homo sapiens) (UniProt P37231).
T1 sequence (whole entry): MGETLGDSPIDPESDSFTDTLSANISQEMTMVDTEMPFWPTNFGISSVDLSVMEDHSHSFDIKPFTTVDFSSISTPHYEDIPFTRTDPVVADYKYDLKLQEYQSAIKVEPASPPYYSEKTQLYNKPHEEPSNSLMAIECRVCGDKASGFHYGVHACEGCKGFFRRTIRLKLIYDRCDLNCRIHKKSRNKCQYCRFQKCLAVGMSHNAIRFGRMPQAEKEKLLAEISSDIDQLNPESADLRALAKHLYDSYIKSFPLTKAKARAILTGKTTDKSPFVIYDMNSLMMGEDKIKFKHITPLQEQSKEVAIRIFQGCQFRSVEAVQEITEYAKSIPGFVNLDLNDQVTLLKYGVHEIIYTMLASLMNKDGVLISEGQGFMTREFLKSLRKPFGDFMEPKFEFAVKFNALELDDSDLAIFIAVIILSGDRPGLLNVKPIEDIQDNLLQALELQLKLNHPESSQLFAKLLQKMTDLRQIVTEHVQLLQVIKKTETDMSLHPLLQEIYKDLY
Kind of series: Modulation of full-length human pSG5-fused PPARgamma expressed in MG-63 cells co-expressing pGV-P2-PPRE after 24 hrs by luciferase reporter gene based transactivation assay relative to 5-(4-{[6-(4-hydroxy-3,5-dimethylphenoxy)-1-methyl-1H-benzimidazol- 2-yl]methoxy}benzyl)-1,3-thiazolidine-2,4-dione. Format: cell-based. In a few lines: (§1)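 MG-63 cells transiently co-transfected (Lipofectamine, 4 h, serum- and antibiotic-free) with pSG5-hPPARγ and pGV-P2-PPRE luciferase reporter, replated at 40,000 cells/well. After 24 h and medium change, exposed to graded compound concentrations for 20 h. Luciferase luminescence read as the output.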

The target of series [2] is T2, Peroxisome proliferator-activated receptor gamma (Homo sapiens, UniProt P37231).
T2 sequence (P37231 whole entry): T1 sequence (whole entry)
Kind of series: Modulation of full-length human pSG5-fused PPARgamma expressed in MG-63 cells co-expressing pGV-P2-PPRE after 24 hrs by luciferase reporter gene based transactivation assay. Format: cell-based. In a few lines: as §1

The test system of series [3] is Rattus norvegicus. The series can be described thus: Antidiabetic activity in Zucker diabetic fatty rat assessed as reduction of free fatty acids level at >1 mg/kg, po qd for 12 days. In kind it is functional, organism-based. The method in brief:
(§2)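 Female ZDF rats, 5 weeks old on arrival, acclimatised over 1 week on MR-DBT chow with 10% lard. Randomised on Day -1 by BW, PG, insulin and blood indices. Once-daily oral gavage in 0.5% methylcellulose at 0.01–100 mg/kg for 12 days, n = 5. BW recorded daily. Tail-vein plasma taken Day 12 for glucose, TG, FFA and insulin kits. Dunnett vs vehicle.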

Series [4] deals with Rattus norvegicus. Kind of series: Antidiabetic activity in Zucker diabetic fatty rat assessed as reduction of triglyceride level at 100 mg/kg, po qd for 12 days. In kind it is functional, organism-based. On the set-up: dose 100 mg/kg. In a few lines:
as §2

The target of series [5] is T1, Peroxisome proliferator-activated receptor gamma (Homo sapiens). Kind of series: Modulation of human GAL4-fused PPARgamma LBD expressed in COS7 cells co-expressing pG5luc by luciferase reporter gene based transactivation assay relative to control. In kind it is cell-based. The following applies: COS-7. The method in brief:
(§3)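 COS7 cells in DMEM with 10% FBS were transfected with pM-hPPARγ, pM-PPARα or pM-PPARδ (GAL4-LBD) plus pG5luc using Lipofectamine 2000, then reseeded and held about 24 h. Serial dilutions were added, with 0.1% DMSO as control, for about 24 h more. Read-out was luciferase luminescence. Mean ± S.E.M., n = 3.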

Series [6] has as its target T3, Peroxisome proliferator-activated receptor alpha (Homo sapiens) (UniProt Q07869).
T3 sequence (whole entry): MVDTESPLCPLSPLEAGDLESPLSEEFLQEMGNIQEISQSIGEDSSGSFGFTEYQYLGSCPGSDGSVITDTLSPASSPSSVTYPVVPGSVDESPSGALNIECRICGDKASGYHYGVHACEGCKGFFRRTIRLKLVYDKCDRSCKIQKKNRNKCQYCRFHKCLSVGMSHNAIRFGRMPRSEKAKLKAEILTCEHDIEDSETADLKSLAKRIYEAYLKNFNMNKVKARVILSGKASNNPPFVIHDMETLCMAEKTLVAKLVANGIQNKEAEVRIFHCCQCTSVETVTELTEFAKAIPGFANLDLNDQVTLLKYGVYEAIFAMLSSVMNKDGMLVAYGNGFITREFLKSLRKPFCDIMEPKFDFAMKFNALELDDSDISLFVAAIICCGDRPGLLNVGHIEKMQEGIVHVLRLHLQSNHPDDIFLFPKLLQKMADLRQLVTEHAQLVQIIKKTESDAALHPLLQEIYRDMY
Kind of series: Modulation of human GAL4-fused PPARalpha LBD expressed in COS7 cells co-expressing pG5luc at 10 uM by luciferase reporter gene based transactivation assay. Format: cell-based. Particulars: COS-7. The method in brief:
as §3
On the technique in general: Reporter assays use an easily measured gene product as a stand-in for the process of interest.

The subject of series [7] is Rattus norvegicus. Kind of series: Antidiabetic activity in po dosed Zucker diabetic fatty rat assessed as improvement in plasma lipids profiles administered qd for 12 days. In kind it is functional, organism-based. In a few lines: as §2
Series [8] has as its target T4, Peroxisome proliferator-activated receptor delta (Homo sapiens) (UniProt Q03181).
T4 sequence (whole entry): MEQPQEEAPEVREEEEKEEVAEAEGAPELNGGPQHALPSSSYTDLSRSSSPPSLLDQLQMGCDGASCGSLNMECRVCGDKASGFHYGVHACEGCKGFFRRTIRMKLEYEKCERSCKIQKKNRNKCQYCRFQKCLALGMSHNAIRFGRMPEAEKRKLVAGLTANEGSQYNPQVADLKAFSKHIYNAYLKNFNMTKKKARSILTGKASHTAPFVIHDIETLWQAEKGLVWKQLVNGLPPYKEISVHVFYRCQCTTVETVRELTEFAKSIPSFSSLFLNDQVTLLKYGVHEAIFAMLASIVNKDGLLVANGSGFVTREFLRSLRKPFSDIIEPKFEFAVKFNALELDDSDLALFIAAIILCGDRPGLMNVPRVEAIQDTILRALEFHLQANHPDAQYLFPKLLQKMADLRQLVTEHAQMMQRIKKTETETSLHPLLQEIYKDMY
The series can be described thus: Modulation of human GAL4-fused PPARdelta LBD expressed in COS7 cells co-expressing pG5luc at 10 uM by luciferase reporter gene based transactivation assay. The following applies: COS-7. Format: cell-based. The method in brief:
as §3

The nature of series [9]: Solubility of the compound in JP2 at pH 6.8. Format: physicochemical. The following applies: JP2, pH 6.8. In a few lines: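 Solubility was measured in JP2 medium at pH 6.8.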
The target of series [10] is T2, Peroxisome proliferator-activated receptor gamma. The series can be described thus: Modulation of human GAL4-fused PPARgamma LBD expressed in COS7 cells co-expressing pG5luc by luciferase reporter gene based transactivation assay. In kind it is cell-based, COS-7. In a few lines: as §3
Series [11] has as its system Rattus norvegicus. The series can be described thus: Antidiabetic activity in Zucker diabetic fatty rat assessed as reduction of non-fasting plasma glucose level at >1 mg/kg, po qd for 12 days. In kind it is functional. The method in brief: as §2
Series [12] has as its system Rattus norvegicus. The series can be described thus: Toxicity in Zucker diabetic fatty rat assessed as increase in body weight at 0.1 mg/kg, po qd for 12 days. On the set-up: dose 0.1 mg/kg, route oral. Particulars: in vivo, 288 h. Format: organism-based. In a few lines: (§4)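 Female ZDF rats (5 weeks old on arrival, acclimatized >1 week on MR-DBT diet with 10% lard) randomized on Day -1 by BW, plasma glucose, insulin, Hct, Hb, RBC, MCV; n = 5/group. Oral gavage once daily in 0.5% methylcellulose, 0.01–100 mg/kg, Days 0–11. BW recorded daily; tail-vein plasma on Day 12 for glucose, TG, insulin, FFA; Dunnett's test vs vehicle.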

For series [13], the system named is Rattus norvegicus. The series can be described thus: Toxicity in Wistar-Imamichi rat assessed as increase in body weight at 300 mg/kg, po qd for 14 days. Format: organism-based. Also on record: dose 300 mg/kg, route oral. The following applies: in vivo, 336 h. In a few lines:
(§5)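 Female Wistar–Imamichi rats (7 weeks old, acclimatized >1 week on FR2 chow), randomized by BW; n = 5/group. Oral gavage once daily in 0.5% methylcellulose, 100 mg/kg or 30–300 mg/kg, Days 0–13. BW recorded daily. On Day 14, heart weighed after Evans blue dosing and aortic blood draw under ether. Dunnett's or unpaired two-tailed t-test vs vehicle.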

In series [14] the test system is Rattus norvegicus. The series can be described thus: Toxicity in po dosed Wistar-Imamichi rat assessed as increase heart weight administered qd for 14 days. Format: organism-based. Particulars: in vivo, 336 h. The method in brief:
as §5

Series [15] has as its system Rattus norvegicus. Kind of series: Antidiabetic activity in Zucker diabetic fatty rat assessed as reduction of triglyceride level at 1 to 100 mg/kg, po qd for 12 days. In kind it is functional, organism-based. The method in brief:
as §4

≈ marks a conversion by molar mass, not a printed value. Calls of active or inactive are those of the source. The rule behind the calls is not given here. A value given as a limit tells only on which side of the number the result lay.

The molecule `COc1cc(O)c2c(c1C(=O)NCc1c(C)ccc3ccccc13)OC1=CC(O)=C(C(C)=O)C(=O)[C@]12C` gave an Emax in series [1] of 47%. Moreover, the midpoint of the response in series [2], the EC50, lay at 28 nM.
In turn, `COc1cc(O)c2c(c1C(=O)NCc1c(C)cc(F)c3ccccc13)OC1=CC(O)=C(C(C)=O)C(=O)[C@]12C` gave an Emax in series [1] of 50%. Further, it took 4.8 nM to reach a half-maximal effect in series [2] (EC50).
In the same order, the values of `COc1cc(O)c2c(c1C(=O)NCc1cccc3ccccc13)OC1=CC(O)=C(C(C)=O)C(=O)[C@]12C` are 47% and 180 nM.
For `CCc1cc(F)c2ccccc2c1CNC(=O)c1c(OC)cc(O)c2c1OC1=CC(O)=C(C(C)=O)C(=O)[C@]12C` [listing 1 of 2 here], the result in the series with Rattus norvegicus [3] and in the series on Rattus norvegicus [4] was Active. The Emax in series [1] came to 38%; in series [5] it was 64%. Also, the outcome in series [6] and in series [8] was inactive. Moreover, the Activity result in the series on Rattus norvegicus [7] was “Dose-dependent effect”.
Molecule `CCc1cc(F)c2ccccc2c1CNC(=O)c1c(OC)cc(O)c2c1OC1=CC(O)=C(C(C)=O)C(=O)[C@]12C` [listing 2 of 2 here] had a solubility in [9] of 23 µg/mL (≈ 43.3 µM). For the same molecule, the EC50 in [10] was 12 nM; in [2] it was 0.94 nM.
Take `COc1cc(O)c2c(c1C(=O)NCc1c(C)cc(Cl)c3ccccc13)OC1=CC(O)=C(C(C)=O)C(=O)[C@]12C`: the Emax in series [1] was 57%. The EC50 in [2] was found to be 22 nM.
In series [1], `CCCc1ccc2ccccc2c1CNC(=O)c1c(OC)cc(O)c2c1OC1=CC(O)=C(C(C)=O)C(=O)[C@]12C` displayed an Emax of 37%. Also, the 50% effective concentration (EC50) in series [2] is 43 nM.
As to `CN(CCOc1ccc(CC2SC(=O)NC2=O)cc1)c1ccccn1` (configuration not stated) [ROSIGLITAZONE], the outcome in the series with Rattus norvegicus [3] and with Rattus norvegicus [15] was Active. In addition, the Activity in the series on Rattus norvegicus [11] was under 200 mg/dL; in the series with Rattus norvegicus [12], “Toxic”; in the series on Rattus norvegicus [13], “Non-toxic”; in the series on Rattus norvegicus [14], “Dose-dependent effect”; in the series on Rattus norvegicus [7] it was “Dose-dependent effect”.
